# Source: PubChem
# ASAP1 GAP inh = inhibitors of human ASAP1 ArfGAP activity; inhibition, % at 16.5 µM; ASAP1-stimulated ARF1 GTP hydrolysis, GDP FP detection; 360,000 compounds, 0.19% hits; in the data active = inhibition above about 25%;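 note: 0% = vehicle with enzyme and substrate and 100% = no enzyme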
# ARFGAP1 inhibitor = rat ARFGAP1 inhibition. Arfgap1-stimulated ARF1 GTP hydrolysis, GDP FP detection. Q62848. 360,000 compounds, 0.26% hits. inhibition, % at 16.5 µM;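 active = inhibition above a per-plate limit, mean inhibition of low control wells plus 3 SD, cut at about 25% in these data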;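 note: 0% = DMSO wells with enzyme and 100% = wells lacking Arfgap1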
# Target sequence (Q62848 1-136 limits assumed): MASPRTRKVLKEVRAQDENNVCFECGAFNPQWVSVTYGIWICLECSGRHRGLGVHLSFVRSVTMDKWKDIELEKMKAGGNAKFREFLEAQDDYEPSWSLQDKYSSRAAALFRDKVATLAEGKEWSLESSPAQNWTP
#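 Material – truncated rat Arfgap1 GAP domain · Buffer or medium – HEPES-based buffer, pH 7.5 · Reagent – human ARF1(Δ1-17)-GTP substrate · Dosing – 16.5 µM single point, 1.26% DMSO · Schedule – GTP hydrolysis reaction 2 h at 25 °C · Technique – GDP detection by fluorescence polarization · Benchmarks – No-Arfgap1 wells (100%) versus DMSO full-reaction wells (0%) · Repeats – single replicate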
# PAFAH2 FP inh = PAFAH2 (human) inhibition; recombinant PAFAH2, FP-rhodamine activity probe, fluorescence polarization; Q99487; AID 492956; inhibition, % at 3.39 µM; 340,000 compounds, 0.99% hits;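 active = inhibition above the mean over all tested compounds plus 3 SD, cut at about 30% in these data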;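 note: inhibitors block probe labeling of enzyme so polarization drops; 0% = enzyme with DMSO and 100% = wells lacking PAFAH2 protein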
# PAFAH1B3 inh = blocks human PAF acetylhydrolase 1B catalytic subunit 3; Q15102; recombinant PAFAH1B3, FP-rhodamine probe, fluorescence polarization; inhibition, % at 3.39 µM; 340,000 compounds, 0.28% hits; AID 492972;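 active = inhibition above the screen-wide average of all tested compounds plus 3 SD, cut at about 25% in these data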;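 note: 0% = enzyme with DMSO only and 100% = wells lacking PAFAH1B3 protein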
# Target sequence (Q15102 whole entry, looked up): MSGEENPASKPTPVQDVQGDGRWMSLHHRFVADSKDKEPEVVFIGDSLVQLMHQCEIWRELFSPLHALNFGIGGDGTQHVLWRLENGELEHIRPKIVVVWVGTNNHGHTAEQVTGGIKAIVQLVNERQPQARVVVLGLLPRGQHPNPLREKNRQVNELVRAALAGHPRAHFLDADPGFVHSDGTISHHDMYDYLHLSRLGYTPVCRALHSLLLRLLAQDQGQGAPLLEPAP
# PAFAH1B2 inh = PAFAH1B2 (human) inhibition; inhibition, % at 3.39 µM; recombinant PAFAH1B2, FP-rhodamine activity probe, fluorescence polarization; P68402; 340,000 compounds, 1.2% hits;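 active = inhibition above the mean of all tested compounds plus 3 SD, cut at about 24% in these data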;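 note: 0% = enzyme with DMSO and 100% = wells lacking PAFAH1B2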
# pPAFAH FP inh = inhibitors of human plasma PAF acetylhydrolase (pPAFAH) | recombinant pPAFAH, FP-rhodamine probe fluorescence polarization | inhibition, % at 3.39 µM | 330,000 compounds, 1.5% hits | Q13093;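 active = inhibition above the mean inhibition across the screen plus 3 SD, cut at about 25% in these data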;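 note: inhibitors block binding of the rhodamine activity-based probe so polarization drops; 0% = enzyme with DMSO and 100% = wells lacking pPAFAH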
# * marks the source's active call; other numbers are inactive results; . = no result given. Sampled rows, rich in hits. Any-hit rate of the full collection: about 2.7%.
SMILES,ASAP1 GAP inh,ARFGAP1 inhibitor,PAFAH2 FP inh,PAFAH1B3 inh,PAFAH1B2 inh,pPAFAH FP inh
O=S(=O)(Nc1cc(Sc2ncn[nH]2)c(O)c2ccccc12)c1ccccc1,25*,5,.,.,.,.
Oc1ccc(Nc2nc(-c3ccc4ccccc4c3)cs2)cc1,6,19,-4,19,6,0
O=C(CCN1C(=O)/C(=C/c2ccccc2Cl)SC1=S)NC1=NCCS1,5,1,5,-4,34*,6
CSCCC(NC(=O)c1cccc(C)c1)C(=O)NNC(=O)c1cccs1 (stereo not drawn),-7,3,-1,4,4,0
CCc1sc(C(=O)Nc2ccc3c(c2)OCO3)cc1C,6,4,17,18,6,25*
O=S(=O)(c1ccc(SCc2ccc(Cl)cc2)nc1)N1CCCC1,-9,7,2,6,26*,-1
O=C(C1=COCCO1)N1CCN(c2nc3ccc([N+](=O)[O-])cc3s2)CC1,28*,10,-7,8,2,1
O=C1NC(=Nc2ccccc2)/C(=C/c2ccco2)S1,12,17,1,7,-2,34*
Cc1ccc(CNC(=O)C(=O)NCC2CCCN2S(=O)(=O)c2cc(C)ccc2C)cc1 (stereo not drawn),4,0,2,7,28*,9
CC(=O)Nc1ccc(S(=O)(=O)N2CCC(NC(C)=O)(c3cccc(F)c3)CC2)cc1,2,7,-5,3,2,27*
COc1ccc(-c2ccc3c(n2)CCCN3Cc2ccccc2C(F)(F)F)cc1,-9,-6,.,.,.,.
O=C(Nc1nc2ccc(S(=O)(=O)N3CCCCC3)cc2s1)c1ccncc1,-14,1,-2,6,30*,0
COc1ccc(N/N=C(\C#N)C(=N)N2CCCCC2)cc1,-8,9,-4,9,3,11
CCN(Cc1ccccc1)c1ccc(/C=N/NC(=S)NC(C)C)cc1,6,-6,0,13,26*,22
O=C1C(c2ccccc2)NC(=S)N1C1CCCCC1 (stereo not drawn),-4,6,2,4,36*,0
COCCc1nnc(NC(=O)C23CC4CC(CC(C4)C2)C3)s1,-4,-2,2,9,15,3
CC(=O)c1ccc(NC(=O)COC(=O)C2CC3C=CC2C3)cc1 (stereo not drawn),0,-4,20,4,1,6
CC(NC(=O)COC(=O)COc1ccc(Cl)cc1)c1ccccc1 (stereo not drawn),4,6,1,2,18,15
COc1ccc2nc(NS(=O)(=O)c3ccc(NC(C)=O)cc3)sc2c1,9,5,14,8,1,6
O=C(NCc1ccccc1)[C@@H]1CCCN1C(=O)[C@H]1CCCN1C(=O)c1ccc(F)c(F)c1,-7,12,.,.,.,.
COc1cc2oc(-c3ccc(O)cc3)cc(=O)c2c(OC)c1O,20,17,6,10,0,.
COc1ccc(-n2c(SCC(=O)NCC3CCCO3)nc3ccccc32)cc1 (stereo not drawn),-2,2,6,-1,6,26*
O=C(/C=C(\Nc1ccc(Cl)c(Cl)c1)c1ccccc1)c1ccccc1,-4,11,.,.,.,.
COc1ccc(C2CC(=O)C(c3ccc(Cl)c(Cl)c3)=CN2Cc2ccccc2)cc1 (stereo not drawn),8,-12,.,.,.,.
CSc1nc(N(CCO)CCO)c2sc3nc(-c4ccco4)c4c(c3c2n1)CCC4,-11,10,31*,15,6,.
CCOC(=O)c1ccc(N(CCC2CO2)S(=O)(=O)c2ccc(C)cc2)cc1 (stereo not drawn),-6,2,9,2,-1,.
O=C1S/C(=C\c2ccc(O)c([N+](=O)[O-])c2)C(=O)N1Cc1cccc([N+](=O)[O-])c1,-5,-7,.,.,.,21
CCC(OC(=O)c1nsc(Cl)c1Cl)C(=O)NCCc1ccccc1 (stereo not drawn),4,2,-4,4,6,25*
Cn1c(SCCS(=O)(=O)c2ccc(Cl)cc2)nnc1-c1ccccc1,-9,-8,3,-5,3,3
